HKDC1 inhibitor: HKDC1 hexokinase inhibitors, primary screen, biochemical, fluorescence, uHTS; Q2TB90; recombinant HKDC1, G6PDH/diaphorase resazurin coupled fluorescence; inhibition, % at 20 µM; 340,000 compounds, 0.16% hits; AID 493160, 2011;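 active means inhibition above about 35% when tested at 20 µM, limit read from the data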
Target sequence (Q2TB90 whole entry, looked up): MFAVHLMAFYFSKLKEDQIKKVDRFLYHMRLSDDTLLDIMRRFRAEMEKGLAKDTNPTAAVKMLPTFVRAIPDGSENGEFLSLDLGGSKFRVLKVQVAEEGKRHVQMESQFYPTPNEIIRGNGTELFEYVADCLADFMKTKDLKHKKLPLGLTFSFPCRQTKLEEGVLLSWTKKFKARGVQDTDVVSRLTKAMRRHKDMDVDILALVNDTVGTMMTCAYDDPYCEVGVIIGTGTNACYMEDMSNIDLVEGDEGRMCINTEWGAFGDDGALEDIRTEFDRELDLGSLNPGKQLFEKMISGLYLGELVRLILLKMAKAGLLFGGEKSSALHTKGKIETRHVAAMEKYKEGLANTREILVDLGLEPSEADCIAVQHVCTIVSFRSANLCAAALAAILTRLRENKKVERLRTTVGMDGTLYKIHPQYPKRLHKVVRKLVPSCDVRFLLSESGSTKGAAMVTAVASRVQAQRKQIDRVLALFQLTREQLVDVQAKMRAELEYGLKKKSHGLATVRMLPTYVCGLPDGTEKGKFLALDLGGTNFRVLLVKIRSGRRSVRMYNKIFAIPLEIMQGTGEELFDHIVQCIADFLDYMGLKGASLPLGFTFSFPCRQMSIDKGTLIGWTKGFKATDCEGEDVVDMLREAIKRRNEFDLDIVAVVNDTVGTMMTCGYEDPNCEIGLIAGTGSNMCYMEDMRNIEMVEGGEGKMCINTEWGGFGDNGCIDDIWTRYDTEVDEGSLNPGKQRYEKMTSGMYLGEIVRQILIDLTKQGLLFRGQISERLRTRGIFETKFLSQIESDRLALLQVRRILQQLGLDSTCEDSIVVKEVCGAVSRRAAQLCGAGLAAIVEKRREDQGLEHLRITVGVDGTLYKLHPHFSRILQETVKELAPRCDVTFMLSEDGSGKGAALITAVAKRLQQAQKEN
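Test system: recombinant HKDC1 (HK5) hexokinase enzyme, produced in-house; Amount: enzyme 5 µg/mL final; Buffer or medium: Tris pH 8.0 buffer with MgCl2, Tween-20, BSA, BME; Reagent: glucose and ATP substrates; Doses: 20 µM test compound, 1% DMSO; Incubation: 90 min reaction incubation at room temperature, dark; Detection: resorufin fluorescence at 613 nm.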
Diaphorase act: compounds boosting diaphorase resazurin reduction – biochemical, uHTS, resorufin fluorescence, counter-screen for diaphorase-coupled primary assays, primary screen; 190,000 compounds, 0.005% hits; Diaphorase/resazurin coupled assay, 16 min; active compounds read high; 1 = vehicle wells, 0 = NADH-free wells; activation factor at 20 µM;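 active means diaphorase activity raised at least twofold by the compound at 20 µM; inactive means activation factor below 2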
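Test system: Clostridium kluyveri diaphorase, purified enzyme; input: enzyme 0.07 U/mL final; buffer or medium: 50 mM HEPES pH 7.4 with 4.542 mM MgCl2, 0.005% Tween 20; also added: 0.114 mM NADH and 0.1 mM resazurin, final amounts; schedule: 16 min enzyme reaction, ambient temperature; technique: fluorescence of resorufin, 544 nm excitation, 590 nm emission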
Fh CTSL1 inh: Fasciola hepatica cathepsin L1 inhibitors, primary screen, counter-screen for PFM18AAP inhibitor project, biochemical, QFRET, fluorogenic peptide substrate; recombinant F. hepatica cathepsin L1, Z-Leu-Arg-MCA fluorescence; inhibition, % at 5.96 µM; 300,000 compounds, 0.49% hits; AID 1906, 2009;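 active means inhibition above the mean of all tested compounds plus 3 SD, set per screening campaign, cut at about 17% in these data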
ATG4B inhibitor: ATG4B protease inhibitors, primary screen, biochemical, fluorescence, uHTS. 340,000 compounds, 0.51% hits. AID 504462, 2011. inhibition, % at 8.33 µM. ATG4B cleavage of LC3-PLA2, NBD-HPC fluorescence, 1 h. Cysteine protease ATG4B (Homo sapiens), Q9Y4P1; in the data active means inhibition above about 40%
Diaphorase inh: diaphorase inhibitors and chemical oxidizers, primary screen, counter-screen for diaphorase-coupled primary assays, biochemical, uHTS, resorufin fluorescence; inhibition, % at 20 µM; diaphorase resazurin-to-resorufin fluorescence, NADH, 16 min; bacterial (C. kluyveri) enzyme, not human; 190,000 compounds, 0.69% hits; AID 1217, 2008;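 active means primary screen inhibition at 20 µM above a set limit, cut at about 50% in these data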
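material = Clostridium kluyveri diaphorase enzyme | amount = 0.14 U/mL diaphorase, enzyme working solution | schedule = incubation 16 min, room temperature | detection = fluorescence of resorufin formed from resazurin, Ex 544/Em 590 nm | benchmarks = positive control minus NADH, DMSO neutral control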
Of the large screens only hits and unclear results are named; the others gave an inactive call. A selection: hits, their analogues and other compounds. The true share with any hit is near 1.4%.

O=C(/C=C/c1ccc(Br)o1)OCc1nc2ccsc2c(=O)[nH]1	HKDC1 inhibitor 58.3 (no result: Diaphorase act, Diaphorase inh)
Cc1ccsc1CN(C)C(=O)CN1C(=O)NC2(CCCc3ccccc32)C1=O (stereo not given)	none (no result: Diaphorase act, Fh CTSL1 inh, Diaphorase inh)
COc1ccc(Nc2nnc(-c3ccc(O)cc3)c3ccccc23)cc1	none
Cc1nc2c(C(=O)NCCC(C)C)c[nH]n2c(=O)c1Cl	none
CCN(CC)C(=O)Cn1cc(C(=O)C(=O)Nc2ccc3c(c2)OCCO3)c2ccccc21	none (no result: Diaphorase act, Diaphorase inh)
COc1ccccc1-c1ccc(Nc2ccc(C(=O)N3CCOCC3)cc2)nn1	Fh CTSL1 inh 17.6
CC(C)[C@H](Nc1nc(-c2ccccc2)nc2c1oc1ccccc12)C(=O)O	none
COC(=O)C1=C(C)N(C)C(=S)N(C)C1c1ccc(OC)cc1 (stereo not given)	Fh CTSL1 inh 17.4
O=C(CSc1ccc(-c2ccco2)nn1)c1cccc([N+](=O)[O-])c1	Diaphorase inh 62.8
CCN(CC(=O)Nc1c(F)cccc1F)C(=O)CN(C)S(=O)(=O)c1ccc(F)cc1	none (no result: Diaphorase act, Diaphorase inh)
Cc1ccc(NC(=S)Nc2ccc(OC(F)F)c(Cl)c2)cc1Cl	none
CC1=Nc2ccccc2/C1=C\c1nc(-c2ccccc2)oc1O	Fh CTSL1 inh 16.9
O=C(CSc1nnc(CNC(=O)c2cccs2)o1)Nc1cccc(Cl)c1	none (no result: Diaphorase act, Diaphorase inh)
COc1ccc(Cl)cc1C=CC=Nc1ccccc1O	none (no result: Diaphorase act, Fh CTSL1 inh, Diaphorase inh)
Cc1c(NC(=O)COc2cccc(Cl)c2Cl)c(=O)n(-c2ccccc2)n1C	Fh CTSL1 inh 23.4 (no result: Diaphorase act, Diaphorase inh)
Cc1ccc(C)c(OCC(=O)Nc2c(C)n(C)n(-c3ccccc3)c2=O)c1	none (no result: Diaphorase act, Fh CTSL1 inh, Diaphorase inh)
Cc1ccc(C(=O)OCc2nc3ccsc3c(=O)[nH]2)o1	none (no result: Diaphorase act, Diaphorase inh)
CC(C)COCc1ccc(O)c2ncccc12	Diaphorase inh 55.1
Cc1cccc(OCC(=O)N/N=C/c2ccc(N(C)C)cc2)c1	Diaphorase inh 55.4
CCOC(=O)C1=C(O)/C(=C\c2ccc(CNS(=O)(=O)c3ccc(Br)cc3)o2)N=C1C	Diaphorase inh 52.5
CCc1ccc(C(=O)/C=C2\Sc3ccccc3NC2=O)cc1	ATG4B inhibitor 56.3
Oc1ccc(CN2CCN(c3ccccc3)CC2)c2cccnc12	Diaphorase inh 65.7
N#CCOc1coc(CN2CCN(c3ccccc3)CC2)cc1=O	none (no result: Diaphorase act, Diaphorase inh)
COCCCNC(CC(=O)Nc1cc(C)cc(C)c1)C(=O)O (stereo not given)	none (no result: Diaphorase act, Diaphorase inh)
CCOC(=O)c1c2c(n(C)c1C)C(=O)C(=O)c1ccc(Br)cc1-2	Fh CTSL1 inh 66.3 (no result: Diaphorase act, Diaphorase inh)
Cc1ccc(C(C)C)c(OCC(=O)Nc2ccc(N3CCOCC3)cc2N2CCOCC2)c1	none (no result: Diaphorase act, Fh CTSL1 inh, Diaphorase inh)
CCn1cc(C(=O)NCc2ccc3c(c2)OCO3)c(=O)c2ccc(C)nc21	none (no result: HKDC1 inhibitor, Fh CTSL1 inh, ATG4B inhibitor)
Oc1ccc(Nc2nnc(-c3ccc(O)cc3)c3ccccc23)cc1	none
CN1CCc2cccc3c2[C@H]1Cc1ccc(O)c(O)c1-3	Diaphorase inh 78.0
Nc1cc2nc[nH]c2cc1N	Diaphorase inh 60.6 (no result: Fh CTSL1 inh)
NNC(=O)CNc1ccccc1Cl	Diaphorase inh 54.4
CC(=O)c1cc(O)c2ccccc2c1O	HKDC1 inhibitor 43.6 (no result: Diaphorase act, Diaphorase inh)
Oc1ccc(CN2CCc3ccccc3C2)c2cccnc12	none
C=CCc1cccc2cc(C(=O)Nc3ccc(S(=O)(=O)Nc4nnc(CC)s4)cc3)c(=O)oc12	Diaphorase inh 51.5
Cc1ccc(NC(=O)Nc2cccc([N+](=O)[O-])c2)cc1F	none
CC(=O)OCC1OC(n2c(-c3ccc(Cl)cc3)ccc(C#N)c2=S)C(OC(C)=O)C(OC(C)=O)C1OC(C)=O (stereo not given)	none (no result: Diaphorase act, Fh CTSL1 inh, Diaphorase inh)
CC1CC(C)CN(C(=O)c2ccc3c(=O)n(Cc4ccc5c(c4)OCO5)c(=S)[nH]c3c2)C1 (stereo not given)	ATG4B inhibitor 100.9
N/C(CSc1ccc(Cl)cc1)=N\NC(=O)c1ccncc1	Fh CTSL1 inh 20.0
O=C1Nc2ccccc2N2CCCC12 (stereo not given)	Fh CTSL1 inh 71.0, Diaphorase inh 60.5 (no result: HKDC1 inhibitor, ATG4B inhibitor)
C[C@H](CCC(=O)NCC(=O)O)[C@H]1CC[C@H]2C3[C@H](O)C[C@@H]4C[C@H](O)CC[C@]4(C)[C@H]3C[C@H](O)[C@]12C (stereo not given in full)	none (no result: Diaphorase act, Diaphorase inh)
CCn1c(C)nc2cc(C(=O)NNC(=S)NC(=O)c3ccc(OC)cc3)ccc21	Diaphorase inh 57.1
O=C(O)c1cccc(NC(=S)N/N=C/c2ccccc2OCc2ccc(Br)cc2)c1	Diaphorase inh 50.8
